Results from article PMC5599970 (Hepatology (Baltimore, Md.), 2017).

Key:
[1] = Hepatic extraction in preclinical studies; format: in vivo; conditions: cynomolgus monkeys, unpublished data
[2] = system: hepatic de novo lipogenesis (DNL); experiment: Fructose-stimulated fractional hepatic DNL; format: in vivo, human; conditions: for Inhibition of fasting-adjusted fractional DNL AUEC relative to placebo: 10-hour period; for Inhibition of fasting-adjusted fractional DNL AUEC relative to placebo / Mean reduction of fasting-adjusted DNL at 10 hours postdose relative to placebo: mean ± SEM
In short: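 Overweight/obese men (18–50 y, BMI 25–32 kg/m²), 10/dose, placebo crossover, ≥5-day washout, fasted from hour −12. IV [1-13C]acetate (10 g in 1,000 mL 0.45% saline, 50 mL/hour, 19 h) from hour −9; capsule at hour 0; fructose 250 mg/kg every 30 min to hour +9.5. VLDL-TG palmitate by GC-MS/MIDA, hours −1 to +10; fasting-baseline-subtracted, AUEC, expressed relative to placebo.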

[3] = Serum lipids, leptin, adiponectin, glucose and blood ketones; format: in vivo, human; conditions: single dose of 20, 50, or 200 mg
In short: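 Blood was drawn at protocol-specified times during the fasted, fructose-fed crossover periods. Serum lipids and blood ketones (ketometer) were measured by a clinical laboratory. Leptin and adiponectin were measured by solid-phase ELISA.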

[4] = Plasma pharmacokinetics after a single oral dose; format: in vivo; conditions: human
In short: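 Single oral capsule dose with 240 mL water in fasted men during fructose feeding, n = 10/group. Plasma was sampled predose and hourly through 10 h. Levels were measured by validated HPLC-MS/MS, with a lower limit of quantitation of 0.5 ng/mL. Noncompartmental parameters were calculated from actual sample times.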

[5] = system: hepatic de novo lipogenesis (DNL); experiment: PK-PD analysis of plasma exposure versus fractional DNL; format: in vivo, human; conditions: all dose groups
In short: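 Each subject's time-matched plasma levels (sampled predose and hourly to 10 h, HPLC-MS/MS) were paired with fasting-adjusted fractional DNL at every sampling point for every dose group. The plasma levels at which 70% and 90% inhibition of maximal DNL occurred were read from these paired data.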

[6] = Safety: treatment-emergent adverse events after a single oral dose; format: in vivo, human
In short: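 TEAEs were any events after study medication and were coded to MedDRA v18.0. Events were attributed to the period's treatment, and events between acetate infusion and first dosing were counted separately. Monitoring included physical exams, vital signs (hours 0, 5.5, 10.5), clinical laboratory tests (day −1 and hour 10) and screening ECG.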

[7] = single doses between 30 and 1,000 mg; healthy adults; cited from earlier work
[8] = system: hepatic DNL; conditions: subjects with type 2 diabetes mellitus and hypertriglyceridemia; cited from earlier work

SMILES: COc1ccccc1[C@H](Cn1c(=O)n(C(C)(C)C(=O)O)c(=O)c2c(C)c(-c3ncco3)sc21)OC1CCOCC1 [NDI‐010976]
- Hepatic extraction [1]: approximately 94%
- Inhibition of fasting-adjusted fractional DNL AUEC relative to placebo ([2]; 20 mg single oral dose): approximately 70 ± 6%
- Mean reduction of fasting-adjusted DNL at 10 hours postdose relative to placebo ([2]; 20 mg single oral dose): approximately 41 ± 9%
- Inhibition of fractional DNL at 2 hours postdose ([2]; 20 mg, mean ± standard deviation): 60 ± 26%
- Inhibition of DNL by fasting-adjusted DNL AUEC, all subjects ([2]; 50 mg single dose, 10-hour period vs matched placebo period): > 70%
- Inhibition of fasting-adjusted fractional DNL AUEC relative to placebo ([2]; 50 mg single oral dose): ~85 ± 3%
- Mean reduction of fasting-adjusted DNL at 10 hours postdose relative to placebo ([2]; 50 mg single oral dose): ~53 ± 9%
- Inhibition of DNL, all subjects ([2]; 200 mg single dose): complete or near complete inhibition of DNL
- Inhibition of fasting-adjusted fractional DNL AUEC relative to placebo ([2]; 200 mg single oral dose): ~104 ± 2%
- Mean reduction of fasting-adjusted DNL at 10 hours postdose relative to placebo ([2]; 200 mg single oral dose): ~94 ± 4%
- Effects on serum glucose, lipids, leptin, adiponectin, blood ketones [3]: no significant NDI‐010976 effects
- Tmax [4]: 1 to 2 h
- Cmax ([4]; 20 mg): 43.4 ng/mL
- concentration at 2 h ([4]; 20 mg): 5.7 to 23.5 ng/mL
- Plasma concentration associated with at least 70% inhibition of fractional DNL ([5]; one data point outlier): > 2.2 ng/mL
- Plasma concentration yielding >90% inhibition of fractional DNL ([5]; two data point outliers): > 4.0 ng/mL
- Number of subjects with TEAEs (% of subjects dosed) ([6]; 20 mg): 3 (33%) subjects (%)
- Number of subjects without TEAEs (% of subjects dosed) ([6]; 20 mg): 6 (67%) subjects (%)
- Number of subjects with TEAEs (% of subjects dosed) ([6]; 50 mg): 7 (70%) subjects (%)
- Number of subjects without TEAEs (% of subjects dosed) ([6]; 50 mg): 3 (30%) subjects (%)
- Number of subjects with TEAEs (% of subjects dosed) ([6]; 200 mg): 5 (50%) subjects (%)
- Number of subjects without TEAEs (% of subjects dosed) ([6]; 200 mg): 5 (50%) subjects (%)
- Number of subjects with TEAEs (% of subjects dosed) ([6]; Total, all doses): 15 (52%) subjects (%)
- Number of subjects without TEAEs (% of subjects dosed) ([6]; Total, all doses): 14 (48%) subjects (%)
- Deaths, serious AEs, Grade 3 or higher TEAEs ([6]; single oral doses 20 to 200 mg): no deaths, serious AEs, or Grade 3 or higher TEAEs
- Safety and tolerability ([6]; single oral doses 20 to 200 mg): safe and well tolerated
- Tolerability [7]: well tolerated

SMILES: CCc1ccc(CCOc2ccc(CC3SC(=O)NC3=O)cc2)nc1 (stereo not shown) [pioglitazone]
- Reduction of hepatic DNL [8]: 40%
